Reference: ChEMBL document CHEMBL1156641, “Linear and cyclic C18 terpenoids from the southern Australian marine brown alga Cystophora moniliformis” (J Nat Prod, 2008)
Activity calls are given as the source filed them. The calls are words filed in the database; no cut-off is given here.

Columns and labels:
[1] = test system: Trichophyton mentagrophytes; test: […] activity against Trichophyton mentagrophytes ATCC 28185 assessed as zone of inhibition at 1 mg/mL; format: functional, organism-based
In short: (§1)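 Disk diffusion: fungal inoculum of known concentration mixed into potato dextrose or Mueller Hinton agar and poured as a lawn. Samples at 1 mg/mL were applied to 6 mm filter paper disks, solvent evaporated, and disks placed on the seeded agar with solvent and positive controls. After incubation, the zone of inhibition outside the disk was measured as radius in mm.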

[2] = test system: Trichophyton mentagrophytes; test: […] activity against Trichophyton mentagrophytes ATCC 28185 assessed as zone of inhibition; format: functional; in short: as §1
P388 = test: Antitumor activity against mouse P388 cells after 72 hrs by MTT assay; format: functional, cell-based; details: P388, 72 h
In short: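 P388 murine leukemia cells were incubated 72 h with a 2-fold dilution series of sample, tested from 1 mg/mL. Growth was read by MTT reduction to formazan (absorbance) relative to untreated control cells. The concentration giving 50% growth reduction is reported as IC50.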

CC(=O)CC/C=C(\C)CC[C@H]1C(C)(C)[C@@H](O)CC[C@@]1(C)O [MONILIFORMINOL B]
Activity [1]: inactive | inhibition zone (IZ) [2]: 1 mm | IC50 (P388): > 40 µM

CC(=O)CC/C=C(\C)CC/C=C(\C)CC/C=C(/C)CO
Activity [1]: inactive | inhibition zone (IZ) [2]: 1 mm | IC50 (P388): > 40 µM

C=C(C)[C@H](O)CC/C(C)=C/CC/C(C)=C/CCC(C)=O
Activity [1]: inactive | inhibition zone (IZ) [2]: 1 mm | IC50 (P388): > 40 µM

CC(=O)CC/C=C(\C)CC[C@H]1C(C)(C)[C@@H](O)CC[C@]1(C)O [MONILIFORMINOL A]
Activity [1]: inactive | inhibition zone (IZ) [2]: 1 mm | IC50 (P388): > 40 µM

COC(C)(C)[C@H](O)CC/C(C)=C/CC/C(C)=C/CCC(C)=O
Activity [1]: inactive | inhibition zone (IZ) [2]: 1 mm | IC50 (P388): > 40 µM

CC(=O)CC/C=C(\C)CCC1=C(C)CC[C@H](O)C1(C)C
Activity [1]: inactive | inhibition zone (IZ) [2]: 1 mm | IC50 (P388): > 40 µM

CC(=O)CC/C=C(\C)CC/C=C(\C)CC[C@@H](O)C(C)(C)O
Activity [1]: inactive | inhibition zone (IZ) [2]: 1 mm | IC50 (P388): > 40 µM
